The source of these data is ChEMBL document CHEMBL1121898, “Potential antiestrogens. Synthesis and evaluation of mammary tumor inhibiting activity of 1,2-dialkyl-1,2-bis(3'-hydroxyphenyl)ethanes” (1981).

Each structure is given as a SMILES string. Activity calls are given as the source filed them.

The species entered for experiment [1] is Rattus norvegicus. The experiment can be described thus: Final number of DMBA-induced hormone-dependent mammary carcinoma tumors in rats at 1 mg. Format: functional. The procedure, abridged: (§1)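 Sprague-Dawley rats carrying DMBA-induced, hormone-dependent mammary adenocarcinoma, at least one tumor >140 mm², were placed in groups of ten. Compounds were given sc, with doses in mg/kg: a single daily dose Monday to Thursday and a double dose on Friday. Ovariectomy served as a comparator group. New tumors arising during the test were counted.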

Experiment [2] is filed under the species Rattus norvegicus. The experiment can be described thus: Final number of DMBA-induced hormone-dependent mammary carcinoma tumors in rats at 2 mg. In kind it is functional. Summed up:
as §1

Experiment [3] is filed under the species Rattus norvegicus. The experiment can be described thus: Final number of DMBA-induced hormone-dependent mammary carcinoma tumors in rats at 4 mg. In kind it is functional. The procedure, abridged:
as §1

Experiment [4] is filed under the species Rattus norvegicus. The experiment can be described thus: Partial remission of DMBA-induced hormone-dependent mammary carcinoma tumors in rats at 1 mg. Format: functional. Summed up:
(§2)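 DMBA-induced, hormone-dependent mammary adenocarcinoma in SD rats. Rats bearing at least one tumor >140 mm² were placed in groups of ten. Compound was given sc as a single dose (mg/kg) daily Monday–Thursday and a double dose on Friday. Tumors were counted at the start and as new tumors; responses were scored as complete remission (not palpable), partial remission (≥50% reduction), no change or progression. Tumor area and body weight were recorded as % change.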

Experiment [5] is filed under the species Rattus norvegicus. The experiment can be described thus: Partial remission of DMBA-induced hormone-dependent mammary carcinoma tumors in rats at 4 mg. Format: functional. Summed up:
as §2

The species named for experiment [6] is Rattus norvegicus. The experiment can be described thus: Percent unchanged tumor size of DMBA-induced hormone-dependent mammary carcinoma tumors in rats at 1 mg. Format: functional.
The species named for experiment [7] is Rattus norvegicus. The experiment can be described thus: Progression of DMBA-induced hormone-dependent mammary carcinoma tumors in rats at 1 mg. Format: functional.
The species entered for experiment [8] is Rattus norvegicus. In words: Complete remission of DMBA-induced hormone-dependent mammary carcinoma tumors in rats at 2 mg. In kind it is functional. Summed up:
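Female SD rats bearing DMBA-induced, hormone-dependent mammary adenocarcinoma, with at least one tumor >140 mm², were grouped in tens. Dosing was sc per kg body weight: a single dose daily Monday–Thursday and a double dose Friday. Ovariectomy served as the comparison arm. Complete remission was defined as a tumor no longer palpable. Body weight and tumor area changes were also recorded.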

The species entered for experiment [9] is Mus musculus. In words: Vaginal cornification test in mice at 5 ug; predominant cellular component leucocytes (diestrus). Format: functional, organism-based. The procedure, abridged:
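Female NMRI mice (~15 g) were ovariectomized; castration was confirmed at 10 days by leucocyte smears. Mice were primed with estradiol 3-benzoate 0.2 μg, and only responders showing estrus were kept. Groups of three received sc test compound in 0.1 mL olive oil daily for 3 days. Saline vaginal smears were taken 6, 24, 30, 48 and 54 h after the last dose and scored by Allen-Doisy.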

In experiment [10] the target is T1, Estrogen receptor (Mus musculus) (UniProt O08537+P19785). The experiment can be described thus: Antiestrogenic activity in uterotrophic test in mice at 5 ug (experiment 1). In kind it is functional. The procedure, abridged: (§3)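 Immature female NMRI mice, 20 days old (14.5 ± 1.2 g), randomly grouped 10 per group. Each received a daily sc injection for 3 days of 0.1 mL olive oil solution containing test compound, together with estrone to stimulate uterine growth. Uteri were removed 24 h after the last injection and weighed. Results are reported as % inhibition of the estrone-stimulated uterine weight gain, mean ± SD.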

Experiment [11] concerns the target T1, Estrogen receptor (Mus musculus). In words: Antiestrogenic activity in uterotrophic test in mice at 500 ug (experiment 2). Format: functional. Summed up: as §3
For experiment [12] the target is unchanged. The experiment can be described thus: Antiestrogenic activity in uterotrophic test in mice at 50 ug (experiment 2). In kind it is functional. The procedure, abridged:
as §3

For experiment [13] the target is unchanged. The experiment can be described thus: Estrogenic activity in uterotrophic test in mice at 24 ug (experiment 2). Format: functional. Summed up: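 Uterine growth stimulation in immature female NMRI mice, 20 days old (14.5 ± 1.2 g), 10 per group. Test compound in 0.1 mL olive oil was given sc daily for 3 days. Uteri were excised 24 h after the final injection and weighed. Effect is reported as mean ± SD.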

Experiment [14] shares this target. In words: Inhibitory activity in mouse uterine weight test at 5 ug (experiment 1). Format: functional. Summed up:
(§4)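 Antiuterotrophic (Dorfman) assay in immature 20-day-old female NMRI mice, groups of 10. Uterine growth was stimulated with estrone (0.1 μg) and the test compound was given alongside it, sc daily for 3 days in 0.1 mL olive oil. Uteri were taken 24 h after the last dose. Uterine weight is reported as means ± SD and inhibition as % of the estrone-stimulated response.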

For experiment [15] the target is unchanged. The experiment can be described thus: Inhibitory activity in mouse uterine weight test at 500 ug (experiment 2). In kind it is functional. Summed up:
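Immature female NMRI mice, 20 days old (14.5 ± 1.2 g), in random groups of 10. They received sc injections daily for 3 days of 0.1 mL olive oil containing test compound, with estrone 0.1 μg given to stimulate uterine growth. Uteri were removed 24 h after the last injection and weighed (mean ± SD). Result is percent inhibition of the estrone-stimulated uterine weight gain.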

The species named for experiment [16] is Rattus norvegicus. The experiment can be described thus: Percent change in DMBA-induced hormone-dependent mammary carcinoma tumor area at 2.25 mg after 28 days. In kind it is functional. Summed up:
as §2

For experiment [17], the species on record is Rattus norvegicus. The experiment can be described thus: Final number of DMBA-induced hormone-dependent mammary carcinoma tumors in rats at 2.25 mg. In kind it is functional. Summed up: as §1
For experiment [18], the species on record is Rattus norvegicus. The experiment can be described thus: Percent change in body weight DMBA-induced hormone-dependent mammary carcinoma tumors in rats at 9 mg for 7 days. Format: functional.
For experiment [19], the species on record is Rattus norvegicus. The experiment can be described thus: Partial remission of DMBA-induced hormone-dependent mammary carcinoma tumors in ovariectomised rats. In kind it is functional. The procedure, abridged:
(§5)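 DMBA-induced, hormone-dependent mammary adenocarcinoma in SD rats, with ovariectomy as the treatment. Rats bearing at least one tumor >140 mm² were placed in groups of ten. Tumors were counted at the start and as new tumors. Responses were scored as complete remission, partial remission (≥50% size reduction), no change or progression, with % change in tumor area and body weight.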

For experiment [20], the species on record is Rattus norvegicus. The experiment can be described thus: Percent unchanged tumor size of DMBA-induced hormone-dependent mammary carcinoma tumors in rats at 9 mg. Format: functional.
Experiment [21] is filed under the species Rattus norvegicus. The experiment can be described thus: Percent unchanged tumor size of DMBA-induced hormone-dependent mammary carcinoma tumors in rats at 2.25 mg. Format: functional.
The species entered for experiment [22] is Rattus norvegicus. The experiment can be described thus: Progression of DMBA-induced hormone-dependent mammary carcinoma tumors in rats at 2.25 mg. In kind it is functional.
The species named for experiment [23] is Rattus norvegicus. In words: Progression of DMBA-induced hormone-dependent mammary carcinoma tumors in rats at 4.5 mg. In kind it is functional.
For experiment [24], the species on record is Rattus norvegicus. In words: Progression of DMBA-induced hormone-dependent mammary carcinoma tumors in ovariectomised rats. In kind it is functional. Summed up:
as §5

For experiment [25], the species on record is Rattus norvegicus. The experiment can be described thus: Initial tumor number of DMBA-induced hormone-dependent mammary carcinoma in rats at 2.25 mg. Format: functional. The procedure, abridged: as §2
The test system of experiment [26] is MCF7. The experiment can be described thus: Inhibition of estrogen receptor positive MCF-7 cell proliferation as cell number after 10 days at 10e-7 M and 10e-7 M 17-beta-estradiol. Format: functional, Homo sapiens. The procedure, abridged:
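MCF-7 cells were grown in McCoy's 5a medium with fetal bovine serum stripped by DCC (0.5 h, 45 °C). Compounds were dissolved in ethanol (final ≤0.5%) and diluted in complete medium. Cells were seeded at 5×10^4 cells/plate. On day 10, three replicate plates per group were counted by Coulter counter, three counts per plate. Percent T/C = test/control. In a retest, compounds were given at 10^-7 M with 17β-estradiol at 10^-7 or 10^-8 M.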

For experiment [27], the species on record is Mus musculus. In words: Vaginal cornification test in mice at 0.1 ug; predominant cellular component leucocytes (diestrus). In kind it is functional, organism-based.
Experiment [28] has as its target T1, Estrogen receptor (Mus musculus). The experiment can be described thus: Antiestrogenic activity in uterotrophic test in mice at 50 ug. In kind it is functional. Summed up:
as §3

Experiment [29] has the same target. In words: Estrogenic activity in uterotrophic test in mice at 90 ug. In kind it is functional. The procedure, abridged: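 Immature (20-day-old) female NMRI mice, 14.5 ± 1.2 g, randomized into groups of 10. Given the test compound sc daily for 3 days in 0.1 mL olive oil. Uteri removed 24 h after the last injection; uterine weight taken as the read-out, means ± SD. Dose in μg.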

The target is the same in experiment [30]. The experiment can be described thus: Inhibitory activity in mouse uterine weight test at 5 ug. Format: functional. The procedure, abridged: as §4

T1 sequence (O08537 whole entry, looked up): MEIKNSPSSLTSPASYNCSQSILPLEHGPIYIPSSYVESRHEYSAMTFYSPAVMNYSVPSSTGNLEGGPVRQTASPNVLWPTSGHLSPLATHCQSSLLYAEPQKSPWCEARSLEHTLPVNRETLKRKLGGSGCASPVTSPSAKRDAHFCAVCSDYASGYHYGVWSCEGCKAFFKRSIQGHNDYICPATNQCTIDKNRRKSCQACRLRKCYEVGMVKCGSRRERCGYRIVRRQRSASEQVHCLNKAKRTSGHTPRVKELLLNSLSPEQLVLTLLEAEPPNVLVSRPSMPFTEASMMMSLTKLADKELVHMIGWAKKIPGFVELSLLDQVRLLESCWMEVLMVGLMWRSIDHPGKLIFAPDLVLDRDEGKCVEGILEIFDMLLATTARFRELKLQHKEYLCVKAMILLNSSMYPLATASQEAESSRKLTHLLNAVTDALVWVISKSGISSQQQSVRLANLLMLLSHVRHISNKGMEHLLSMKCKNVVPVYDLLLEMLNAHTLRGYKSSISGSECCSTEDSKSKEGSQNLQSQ
T1 sequence (P19785 whole entry, looked up): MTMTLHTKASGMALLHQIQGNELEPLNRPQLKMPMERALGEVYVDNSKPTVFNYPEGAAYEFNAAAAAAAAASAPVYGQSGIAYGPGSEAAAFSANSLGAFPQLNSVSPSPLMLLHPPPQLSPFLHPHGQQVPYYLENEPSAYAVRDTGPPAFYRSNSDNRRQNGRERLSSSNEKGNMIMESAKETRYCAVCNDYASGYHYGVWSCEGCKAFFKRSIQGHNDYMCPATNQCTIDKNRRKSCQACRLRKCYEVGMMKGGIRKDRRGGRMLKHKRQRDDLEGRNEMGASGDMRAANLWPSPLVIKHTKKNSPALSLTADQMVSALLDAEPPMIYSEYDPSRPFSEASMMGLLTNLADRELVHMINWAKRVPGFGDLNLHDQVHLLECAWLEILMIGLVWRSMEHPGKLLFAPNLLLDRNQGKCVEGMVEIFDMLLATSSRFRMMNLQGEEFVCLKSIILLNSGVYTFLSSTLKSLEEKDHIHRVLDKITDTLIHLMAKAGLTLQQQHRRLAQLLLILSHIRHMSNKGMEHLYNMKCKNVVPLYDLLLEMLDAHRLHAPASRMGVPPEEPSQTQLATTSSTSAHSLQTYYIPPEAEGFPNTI

The inhibition is the relative decrease from the control value, in per cent. Higher therefore signals strong suppression. Regarding `CCC(c1cccc(O)c1)C(CC)c1cccc(O)c1` (stereo in doubt; 20), the No. of tumors in experiment [1] is given as 29; in [2], 23; in experiment [3] it was 11. The Tumors came out at 15% in [4]; 25% in [5]; 35% in experiment [6]; 29% in experiment [7]; 19% in experiment [8]. In [9], the outcome was inactive. For the same compound, the Effect in experiment [10] came out at 23.5; in experiment [11], 30.9; in [12], 28.3; in experiment [13], 18.5. Further, the values for the inhibition in [14] and in experiment [15] were 53% and 40%, respectively.

Take `CCCC(c1cccc(O)c1)C(CCC)c1cccc(O)c1` (stereo not given): the Change in experiment [16] is given as 271%; in [18] it was -2.7%. Moreover, the No. of tumors in experiment [17] is 17; in experiment [25], 22. Further, the Tumors in experiment [19] came out at 10%; in experiment [20], 9%; in experiment [21], 13%; in experiment [22] it was 54%; in experiment [23] it was 36%; in experiment [24] it was 0%. In experiment [26], this compound showed a Cell number of 5600. Also, in experiment [27], the outcome was inactive. The Effect was 25.9 in experiment [28] and 17.6 in experiment [29]. This compound had an inhibition in [30] of 26%.
